Data: ChEMBL document CHEMBL4270612, “Discovery of dual GyrB/ParE inhibitors active against Gram-negative bacteria” (Eur J Med Chem, 2018)
In brackets after ≈: the same amount, converted by molar mass.

Assays:
[1] = target: DNA gyrase subunit B (Escherichia coli, UniProt P0AES6); assay: Inhibition of Escherichia coli GyrB (1 to 220 residues) expressed in Escherichia coli BL21(DE3)
[2] = target: DNA topoisomerase 4 subunit B (Escherichia coli K-12, UniProt P20083); assay: Inhibition of Escherichia coli ParE
Sequence of DNA topoisomerase 4 subunit B (P20083 whole entry): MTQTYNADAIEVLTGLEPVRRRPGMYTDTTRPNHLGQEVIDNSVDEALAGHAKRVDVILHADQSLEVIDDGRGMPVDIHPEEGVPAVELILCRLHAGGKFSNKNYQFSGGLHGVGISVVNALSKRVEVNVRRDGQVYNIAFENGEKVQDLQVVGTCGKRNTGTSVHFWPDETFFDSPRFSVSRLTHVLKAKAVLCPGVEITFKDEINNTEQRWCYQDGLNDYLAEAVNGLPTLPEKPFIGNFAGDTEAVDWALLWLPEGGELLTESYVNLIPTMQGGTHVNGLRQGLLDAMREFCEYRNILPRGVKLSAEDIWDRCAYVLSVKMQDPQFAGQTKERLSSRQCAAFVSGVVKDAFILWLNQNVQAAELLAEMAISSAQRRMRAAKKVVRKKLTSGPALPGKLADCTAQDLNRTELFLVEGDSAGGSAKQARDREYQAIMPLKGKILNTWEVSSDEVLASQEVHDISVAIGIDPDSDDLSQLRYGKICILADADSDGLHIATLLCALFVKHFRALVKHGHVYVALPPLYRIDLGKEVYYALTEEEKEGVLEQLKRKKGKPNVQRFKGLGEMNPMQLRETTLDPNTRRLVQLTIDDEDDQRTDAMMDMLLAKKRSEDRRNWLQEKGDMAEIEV

[3] = tested on: Pseudomonas aeruginosa; assay: Antibacterial activity against Pseudomonas aeruginosa harboring MexABCDXY deletion mutant after 24 hrs by broth microdilution method; assay type: functional
Method in brief: (§1)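 Broth microdilution per CLSI. Bacterial suspensions adjusted to 1×10^6 CFU/mL in cation-adjusted Mueller–Hinton broth, mixed 1:1 with 2-fold serial compound dilutions (final DMSO 2.5% v/v). Incubation 35 °C, 140 rpm, 24 h.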

[4] = tested on: Escherichia coli; assay: Antibacterial activity against Escherichia coli after 24 hrs by broth microdilution method; assay type: functional
Method in brief: (§2)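 Broth microdilution per CLSI. Bacterial suspension adjusted to 1×10^6 CFU/mL in cation-adjusted Mueller–Hinton broth and mixed 1:1 with 2-fold serial compound dilutions. Final DMSO 2.5% v/v. Plates incubated at 35 °C with shaking at 140 rpm for 24 h.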

[5] = tested on: Escherichia coli; assay: Antibacterial activity against tolC deficient Escherichia coli after 24 hrs by broth microdilution method; assay type: functional
Method in brief: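 Broth microdilution per CLSI guidelines. Inoculum adjusted to 1×10^6 CFU/mL in cation-adjusted Mueller–Hinton broth, added 1:1 to 2-fold serial compound dilutions; final DMSO 2.5% v/v. Plates incubated 35 °C, 140 rpm, 24 h.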

[6] = tested on: Acinetobacter baumannii; assay: (§3) Antibacterial activity against Acinetobacter baumannii ARC3495 after 24 hrs by broth microdilution method; assay type: functional; settings: ARC3495, 24 h; method in brief: as §2
[7] = tested on: Klebsiella pneumoniae; assay: Antibacterial activity against Klebsiella pneumoniae ARC1865 after 24 hrs by broth microdilution method; assay type: functional; settings: ARC1865, 24 h; method in brief: as §2
[8] = tested on: Haemophilus influenzae; assay: Antibacterial activity against Haemophilus influenzae ATCC 49247 after 24 hrs by broth microdilution method; assay type: functional; settings: ATCC 49247, 24 h; method in brief: as §2
[9] = tested on: Enterobacter cloacae; assay: Antibacterial activity against Enterobacter cloacae ARC3528 after 24 hrs by broth microdilution method; assay type: functional; settings: ARC3528, 24 h; method in brief: as §2
[10] = tested on: Staphylococcus aureus; assay: Antibacterial activity against methicillin-resistant Staphylococcus aureus FQ-R after 24 hrs by broth microdilution method; assay type: functional; method in brief: as §1
[11] = tested on: Staphylococcus aureus; assay: Antibacterial activity against methicillin-resistant Staphylococcus aureus USA100 after 24 hrs by broth microdilution method; assay type: functional; settings: USA100, 24 h; method in brief: as §1
[12] = tested on: Streptococcus pyogenes; assay: Antibacterial activity against Streptococcus pyogenes ARC838 after 24 hrs by broth microdilution method; assay type: functional; settings: ARC838, 24 h
Method in brief: (§4)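 Broth microdilution per CLSI. Bacterial suspension adjusted to 1×10^6 CFU/mL in cation-adjusted Mueller–Hinton broth and mixed 1:1 with 2-fold serial compound dilutions. Plates incubated at 35 °C with shaking at 140 rpm for 24 h.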

[13] = tested on: Candida albicans; assay: Antifungal activity against Candida albicans ATCC 90028 after 24 hrs by broth microdilution method; assay type: functional; settings: ATCC 90028, 24 h
[14] = tested on: Pseudomonas aeruginosa; assay: Antibacterial activity against Pseudomonas aeruginosa ARC3502 after 24 hrs by broth microdilution method; assay type: functional; settings: ARC3502, 24 h; method in brief: as §4
[15] = tested on: Pseudomonas aeruginosa; assay: Antibacterial activity against Pseudomonas aeruginosa ARC003 after 24 hrs by broth microdilution method; assay type: functional; settings: ARC003, 24 h; method in brief: as §2
[16] = tested on: Pseudomonas aeruginosa; assay: Antibacterial activity against Pseudomonas aeruginosa ARC3504 after 24 hrs by broth microdilution method; assay type: functional; settings: ARC3504, 24 h; method in brief: as §2
[17] = tested on: Pseudomonas aeruginosa; assay: Antibacterial activity against Pseudomonas aeruginosa ARC3505 after 24 hrs by broth microdilution method; assay type: functional; settings: ARC3505, 24 h; method in brief: as §2
[18] = tested on: Pseudomonas aeruginosa; assay: Antibacterial activity against Pseudomonas aeruginosa ARC3506 after 24 hrs by broth microdilution method; assay type: functional; settings: ARC3506, 24 h; method in brief: as §2
[19] = tested on: Pseudomonas aeruginosa; assay: Antibacterial activity against Pseudomonas aeruginosa ARC3509 after 24 hrs by broth microdilution method; assay type: functional; settings: ARC3509, 24 h; method in brief: as §2
[20] = tested on: Pseudomonas aeruginosa; assay: Antibacterial activity against Pseudomonas aeruginosa ARC3511 after 24 hrs by broth microdilution method; assay type: functional; settings: ARC3511, 24 h; method in brief: as §4
[21] = tested on: Pseudomonas aeruginosa; assay: Antibacterial activity against Pseudomonas aeruginosa ARC3514 after 24 hrs by broth microdilution method; assay type: functional; settings: ARC3514, 24 h; method in brief: as §4
[22] = tested on: Pseudomonas aeruginosa; assay: Antibacterial activity against Pseudomonas aeruginosa ARC3606 after 24 hrs by broth microdilution method; assay type: functional; settings: ARC3606, 24 h; method in brief: as §2
[23] = tested on: Pseudomonas aeruginosa; assay: Antibacterial activity against Pseudomonas aeruginosa ARC3611 after 24 hrs by broth microdilution method; assay type: functional; settings: ARC3611, 24 h; method in brief: as §2
[24] = tested on: Pseudomonas aeruginosa; assay: Antibacterial activity against Pseudomonas aeruginosa ARC3612 after 24 hrs by broth microdilution method; assay type: functional; settings: ARC3612, 24 h; method in brief: as §2
[25] = tested on: Pseudomonas aeruginosa; assay: Antibacterial activity against Pseudomonas aeruginosa ARC3727 after 24 hrs by broth microdilution method; assay type: functional; settings: ARC3727, 24 h; method in brief: as §4
[26] = tested on: Pseudomonas aeruginosa; assay: Antibacterial activity against Pseudomonas aeruginosa ARC3729 after 24 hrs by broth microdilution method; assay type: functional; settings: ARC3729, 24 h; method in brief: as §2
[27] = tested on: Pseudomonas aeruginosa; assay: Antibacterial activity against Pseudomonas aeruginosa ARC3756 after 24 hrs by broth microdilution method; assay type: functional; settings: ARC3756, 24 h; method in brief: as §4
[28] = tested on: Pseudomonas aeruginosa; assay: Antibacterial activity against Pseudomonas aeruginosa ARC3916 after 24 hrs by broth microdilution method; assay type: functional; settings: ARC3916, 24 h; method in brief: as §2
[29] = tested on: Pseudomonas aeruginosa; assay: Antibacterial activity against Pseudomonas aeruginosa ARC4060 after 24 hrs by broth microdilution method; assay type: functional; settings: ARC4060, 24 h; method in brief: as §2
[30] = tested on: Pseudomonas aeruginosa; assay: Antibacterial activity against Pseudomonas aeruginosa ARC4068 after 24 hrs by broth microdilution method; assay type: functional; settings: ARC4068, 24 h; method in brief: as §4
[31] = tested on: Acinetobacter baumannii; assay: Antibacterial activity against Acinetobacter baumannii ARC2674 after 24 hrs by broth microdilution method; assay type: functional; settings: ARC2674, 24 h; method in brief: as §2
[32] = tested on: Acinetobacter baumannii; assay: Antibacterial activity against Acinetobacter baumannii ARC2779 after 24 hrs by broth microdilution method; assay type: functional; settings: ARC2779, 24 h; method in brief: as §2
[33] = tested on: Acinetobacter baumannii; assay: Antibacterial activity against Acinetobacter baumannii ARC2780 after 24 hrs by broth microdilution method; assay type: functional; settings: ARC2780, 24 h; method in brief: as §4
[34] = tested on: Acinetobacter baumannii; assay: Antibacterial activity against Acinetobacter baumannii ARC2782 after 24 hrs by broth microdilution method; assay type: functional; settings: ARC2782, 24 h; method in brief: as §2
[35] = tested on: Acinetobacter baumannii; assay: Antibacterial activity against Acinetobacter baumannii ARC3485 after 24 hrs by broth microdilution method; assay type: functional; settings: ARC3485, 24 h; method in brief: as §2
[36] = tested on: Acinetobacter baumannii; assay: Antibacterial activity against Acinetobacter baumannii ARC3486 after 24 hrs by broth microdilution method; assay type: functional; settings: ARC3486, 24 h; method in brief: as §2
[37] = tested on: Acinetobacter baumannii; assay: Antibacterial activity against Acinetobacter baumannii ARC3492 after 24 hrs by broth microdilution method; assay type: functional; settings: ARC3492, 24 h; method in brief: as §4
[38] = tested on: Acinetobacter baumannii; assay: as §3; assay type: functional; settings: ARC3495, 24 h; method in brief: as §2; remark: listed apart in the source
[39] = tested on: Acinetobacter baumannii; assay: Antibacterial activity against Acinetobacter baumannii ARC3513 after 24 hrs by broth microdilution method; assay type: functional; settings: ARC3513, 24 h; method in brief: as §2
[40] = tested on: Acinetobacter baumannii; assay: Antibacterial activity against Acinetobacter baumannii ARC3515 after 24 hrs by broth microdilution method; assay type: functional; settings: ARC3515, 24 h; method in brief: as §2
[41] = tested on: Acinetobacter baumannii; assay: Antibacterial activity against Acinetobacter baumannii ARC3658 after 24 hrs by broth microdilution method; assay type: functional; settings: ARC3658, 24 h; method in brief: as §2
[42] = tested on: Acinetobacter baumannii; assay: Antibacterial activity against Acinetobacter baumannii ARC3659 after 24 hrs by broth microdilution method; assay type: functional; settings: ARC3659, 24 h; method in brief: as §2
[43] = Thermodynamic solubility of the compound at pH 7.4; assay type: physicochemical; settings: buffer, read-out: Therm_solubility

## CCNC(=O)Nc1cc(-c2nc(C3CC3)cs2)c(-c2cc(-c3n[nH]c(=O)o3)cnc2N2C3CCC2CN(C)C3)cn1
[1]
  IC50: 2 nM
[2]
  IC50: 3 nM
[3]
  MIC: 0.23 µg/mL (≈ 0.401 µM)
[4]
  MIC: 0.57 µg/mL (≈ 0.994 µM)
[5]
  MIC: 0.11 µg/mL (≈ 0.192 µM)
[6]
  MIC: 0.5 µg/mL (≈ 0.872 µM)
[7]
  MIC: 16 µg/mL (≈ 27.9 µM)
[8]
  MIC: < 0.06 µg/mL
[9]
  MIC: 16 µg/mL (≈ 27.9 µM)
[10]
  MIC: < 0.06 µg/mL
[11]
  MIC: < 0.06 µg/mL
[12]
  MIC: < 0.06 µg/mL
[13]
  MIC: > 64 µg/mL
[14]
  MIC: 4 µg/mL (≈ 6.97 µM)
[15]
  MIC: 1 µg/mL (≈ 1.74 µM)
[16]
  MIC: 4 µg/mL (≈ 6.97 µM)
[17]
  MIC: 4 µg/mL (≈ 6.97 µM)
[18]
  MIC: 2 µg/mL (≈ 3.49 µM)
[19]
  MIC: 4 µg/mL (≈ 6.97 µM)
[20]
  MIC: 1 µg/mL (≈ 1.74 µM)
[21]
  MIC: 2 µg/mL (≈ 3.49 µM)
[22]
  MIC: 4 µg/mL (≈ 6.97 µM)
[23]
  MIC: 4 µg/mL (≈ 6.97 µM)
[24]
  MIC: 4 µg/mL (≈ 6.97 µM)
[25]
  MIC: 4 µg/mL (≈ 6.97 µM)
[26]
  MIC: 4 µg/mL (≈ 6.97 µM)
[27]
  MIC: 4 µg/mL (≈ 6.97 µM)
[28]
  MIC: 2 µg/mL (≈ 3.49 µM)
[29]
  MIC: 4 µg/mL (≈ 6.97 µM)
[30]
  MIC: 4 µg/mL (≈ 6.97 µM)
[31]
  MIC: 4 µg/mL (≈ 6.97 µM)
[32]
  MIC: 1 µg/mL (≈ 1.74 µM)
[33]
  MIC: 0.5 µg/mL (≈ 0.872 µM)
[34]
  MIC: 1 µg/mL (≈ 1.74 µM)
[35]
  MIC: 2 µg/mL (≈ 3.49 µM)
[36]
  MIC: 2 µg/mL (≈ 3.49 µM)
[37]
  MIC: 1 µg/mL (≈ 1.74 µM)
[38]
  MIC: 0.5 µg/mL (≈ 0.872 µM)
[39]
  MIC: 4 µg/mL (≈ 6.97 µM)
[40]
  MIC: 2 µg/mL (≈ 3.49 µM)
[41]
  MIC: 1 µg/mL (≈ 1.74 µM)
[42]
  MIC: 1 µg/mL (≈ 1.74 µM)
[43]
  solubility thermodynamic: 65.8 µM (≈ 37.7 µg/mL)
